Activity calls are given as the source filed them. No cut-off for these calls is given here.
Experiments:
HCT-116 = experiment: Growth inhibition of human HCT116 cells; format: functional
SN12C = experiment: Growth inhibition of human SN12C cells; format: functional
[1] = Growth inhibition of human NCI60 cells; format: functional
SF-539 = experiment: Growth inhibition of human SF539 cells; format: functional
UACC-62 = experiment: Growth inhibition of human UACC62 cells; format: functional
OVCAR-3 = experiment: Growth inhibition of human OVCAR3 cells; format: functional
DU-145 = experiment: Antiproliferative activity against human DU145 cells after 96 hrs by WST1 assay; format: functional; conditions: DU-145, 96 h
Outline: (§1)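 Cells were grown in RPMI-1640 with 10% FBS at 37 °C in 5% CO2, then seeded at 5000 cells/well. They were exposed to compound at 10^-9–10^-4 M or vehicle for 96 h. Live cells were read by WST-1 and expressed as percent of mean control, from which GI50 was calculated. Runs were done in triplicate.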

HOP-62 = experiment: Growth inhibition of human HOP62 cells; format: functional
MDA-MB-231 = experiment: Antiproliferative activity against estrogen-negative human MDA-MB-231 cells after 96 hrs by WST1 assay; format: functional; conditions: MDA-MB-231, 96 h; outline: as §1
MCF7 = experiment: Antiproliferative activity against estrogen-positive human MCF7 cells; format: functional
Mus musculus [2] = experiment: Antiangiogenic activity in Matrigel plug implanted C57BL/6J mouse assessed as inhibition of bFGF-induced angiogenesis at 20 mg/kg, po administered 24 hrs after implantation for 4 days measured by FITC-conjugated dextran staining based fluorimetry; format: functional, organism-based; parameters: dose 20 mg/kg
Outline: (§2)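 Female C57BL/6J mice (6–8 weeks) were injected subcutaneously in the flanks with 0.5 mL ice-cold Matrigel plus 500 ng bFGF. Oral dosing in vehicle (10% THF, 90% PG) ran daily for 4 days, starting 24 h after Matrigel. Groups had five mice. FITC-dextran (0.1 mL of 0.25 mg/mL) was given iv and mice killed 20 min later. Plugs were digested in Dispase 16 h at 37 °C, and supernatant fluorescence read at ex 480/em 520 nm against a FITC-dextran standard curve.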

Mus musculus [3] = experiment: Antiangiogenic activity in Matrigel plug implanted C57BL/6J mouse assessed as inhibition of bFGF-induced angiogenesis at 10 mg/kg, po administered 24 hrs after implantation for 4 days measured by FITC-conjugated dextran staining based fluorimetry; format: functional, organism-based; parameters: dose 10 mg/kg; outline: as §2
[4] = Toxicity in ip dosed athymic nude mouse administered as single dose; format: organism-based; conditions: in vivo
Outline: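 Preliminary toxicology run at the NCI in female athymic nude mice. Each mouse received a single ip dose, at doses up to 400 mg/kg. The compound was formulated in 10% DMSO in saline/Tween 80.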

SMILES	GI50 (HCT-116)	GI50 (SN12C)	GI50 [1]	GI50 (SF-539)	GI50 (UACC-62)	GI50 (OVCAR-3)	GI50 (DU-145)	GI50 (HOP-62)	GI50 (MDA-MB-231)	GI50 (MCF7)	other results
CCc1cc2c(cc1OS(N)(=O)=O)CC[C@@H]1[C@@H]2CC[C@]2(C)[C@@H](CCF)CC[C@@H]12	3390 nM	7590 nM	6310 nM	5250 nM	3890 nM	22900 nM	780 nM	3720 nM	–	–	–
COc1cc2c(cc1OS(N)(=O)=O)CC[C@@H]1[C@@H]2CC[C@]2(C)[C@@H](CC(C)O)CC[C@@H]12 (some centres undefined)	25 nM	52 nM	28 nM	23 nM	< 10 nM	< 10 nM	140 nM	48 nM	140 nM	–	–
CCc1cc2c(cc1OS(N)(=O)=O)CC[C@@H]1[C@@H]2CC[C@]2(C)[C@@H](CCOC)CC[C@@H]12	2700 nM	4680 nM	4570 nM	5010 nM	2340 nM	4070 nM	3400 nM	4900 nM	–	–	–
CCc1cc2c(cc1OS(N)(=O)=O)CC[C@@H]1[C@@H]2CC[C@]2(C)[C@@H](CCO)CC[C@@H]12	270 nM	2450 nM	1730 nM	350 nM	2890 nM	11500 nM	–	250 nM	–	< 500 nM	–
CCc1cc2c(cc1O)CC[C@@H]1[C@@H]2CC[C@]2(C)[C@@H](CC#N)CC[C@@H]12	–	–	–	–	–	–	–	–	–	> 100000 nM	–
CCc1cc2c(cc1O)CC[C@@H]1[C@@H]2CC[C@]2(C)[C@@H](C(C)=O)CC[C@@H]12	–	–	–	–	–	–	2000 nM	–	–	–	–
CCc1cc2c(cc1O)CC[C@@H]1[C@@H]2CC[C@]2(C)/C(=C\CO)CC[C@@H]12	–	–	–	–	–	–	–	–	–	670 nM	–
CCOC(=O)/C=C1\CC[C@H]2[C@@H]3CCc4cc(OS(N)(=O)=O)c(CC)cc4[C@H]3CC[C@]12C	–	–	–	–	–	–	–	–	–	1850 nM	–
CCOC(=O)/C=C1/CC[C@H]2[C@@H]3CCc4cc(O)c(CC)cc4[C@H]3CC[C@]12C	–	–	–	–	–	–	–	–	–	31100 nM	–
COc1cc2c(cc1OS(N)(=O)=O)CC[C@@H]1[C@@H]2CC[C@]2(C)[C@@H](C(C)=O)CC[C@@H]12	–	–	–	–	–	–	46 nM	–	48 nM	–	–
COc1cc2c(cc1O)CC[C@@H]1[C@@H]2CC[C@]2(C)[C@@H](C(C)=O)CC[C@@H]12	–	–	–	–	–	–	300 nM	–	390 nM	–	–
CCc1cc2c(cc1OS(N)(=O)=O)CC[C@@H]1[C@@H]2CC[C@]2(C)[C@@H](CCOS(N)(=O)=O)CC[C@@H]12	–	–	–	–	–	–	–	–	–	5640 nM	–
COc1cc2c(cc1OS(N)(=O)=O)CC[C@@H]1[C@@H]2CC[C@]2(C)[C@@H](CC(C)=O)CC[C@@H]12	< 10 nM	< 10 nM	21 nM	< 10 nM	< 10 nM	< 10 nM	89 nM	< 10 nM	68 nM	< 5 nM	Activity (Mus musculus [2]): Active; Activity (Mus musculus [3]): Active
CCc1cc2c(cc1O)CC[C@@H]1[C@@H]2CC[C@]2(C)[C@@H](CC(C)=O)CC[C@@H]12	–	–	–	–	–	–	18900 nM	–	–	5790 nM	–
CCc1cc2c(cc1O)CC[C@@H]1[C@@H]2CC[C@]2(C)/C(=C/COC)CC[C@@H]12	–	–	–	–	–	–	–	–	–	> 10000 nM	–
CCc1cc2c(cc1OS(N)(=O)=O)CC[C@@H]1[C@@H]2CC[C@]2(C)[C@@H](COS(N)(=O)=O)CC[C@@H]12	38 nM	309 nM	85 nM	56 nM	22 nM	19 nM	290 nM	61 nM	430 nM	–	–
CCc1cc2c(cc1O)CC[C@@H]1[C@@H]2CC[C@]2(C)[C@@H](CCF)CC[C@@H]12	–	–	–	–	–	–	3400 nM	–	–	–	–
CCc1cc2c(cc1O)CC[C@@H]1[C@@H]2CC[C@]2(C)[C@@H](CCO)CC[C@@H]12	–	–	–	–	–	–	–	–	–	2520 nM	–

SMILES	GI50 (HCT-116)	GI50 (SN12C)	GI50 [1]	GI50 (SF-539)	GI50 (UACC-62)	GI50 (OVCAR-3)	GI50 (DU-145)	GI50 (HOP-62)	GI50 (MDA-MB-231)	GI50 (MCF7)	other results
CCc1cc2c(cc1O)CC[C@@H]1[C@@H]2CC[C@]2(C)/C(=C/CO)CC[C@@H]12	–	–	–	–	–	–	–	–	–	770 nM	–
CCOC(=O)/C=C1\CC[C@H]2[C@@H]3CCc4cc(O)c(CC)cc4[C@H]3CC[C@]12C	–	–	–	–	–	–	–	–	–	30600 nM	–
CCc1cc2c(cc1OS(N)(=O)=O)CC[C@@H]1[C@@H]2CC[C@]2(C)[C@@H](OS(N)(=O)=O)CC[C@@H]12	–	28 nM	18 nM	< 10 nM	< 10 nM	< 10 nM	–	< 10 nM	–	–	–
CCc1cc2c(cc1OS(N)(=O)=O)CC[C@@H]1[C@@H]2CC[C@]2(C)[C@@H](CC(C)=O)CC[C@@H]12	–	–	–	–	–	–	160 nM	–	180 nM	320 nM	–
CCc1cc2c(cc1O)CC[C@@H]1[C@@H]2CC[C@]2(C)[C@@H](CCOC)CC[C@@H]12	–	–	–	–	–	–	–	–	–	24800 nM	–
COc1cc2c(cc1O)CC[C@@H]1[C@@H]2CC[C@]2(C)[C@@H](CC(C)=O)CC[C@@H]12	–	–	–	–	–	–	2400 nM	–	–	–	–
CCc1cc2c(cc1OS(N)(=O)=O)CC[C@@H]1[C@@H]2CC[C@]2(C)[C@@H](COC)CC[C@@H]12	22 nM	72 nM	42 nM	< 10 nM	–	< 10 nM	330 nM	45 nM	530 nM	–	–
CCc1cc2c(cc1O)CC[C@@H]1[C@@H]2CC[C@]2(C)[C@@H](CO)CC[C@@H]12	–	–	–	–	–	–	10100 nM	–	6300 nM	–	–
CCc1cc2c(cc1O)CC[C@@H]1[C@@H]2CC[C@]2(C)[C@@H](COC)CC[C@@H]12	–	–	–	–	–	–	25300 nM	–	9200 nM	–	–
CCOC(=O)C[C@H]1CC[C@H]2[C@@H]3CCc4cc(OS(N)(=O)=O)c(CC)cc4[C@H]3CC[C@]12C	350 nM	630 nM	520 nM	220 nM	450 nM	220 nM	–	590 nM	–	4190 nM	–
CCc1cc2c(cc1OS(N)(=O)=O)CC[C@@H]1[C@@H]2CC[C@]2(C)[C@@H](C(C)=O)CC[C@@H]12	< 10 nM	< 10 nM	15 nM	< 10 nM	< 10 nM	< 10 nM	62 nM	< 10 nM	19 nM	26 nM	Activity (Mus musculus [2]): Active; Activity (Mus musculus [3]): Active
CCc1cc2c(cc1OS(N)(=O)=O)CC[C@@H]1[C@@H]2CC[C@]2(C)[C@@H](CO)CC[C@@H]12	< 10 nM	< 10 nM	18 nM	< 10 nM	< 10 nM	< 10 nM	100 nM	< 10 nM	110 nM	–	MTD [4]: 400 mg/kg
COc1cc2c(cc1OS(N)(=O)=O)CC[C@@H]1[C@@H]2CC[C@]2(C)[C@@H](C/C(C)=N\O)CC[C@@H]12	–	–	–	–	–	–	2090 nM	–	2350 nM	–	–
CCc1cc2c(cc1O)CC[C@@H]1[C@@H]2CC[C@]2(C)[C@@H](CC(F)F)CC[C@@H]12	–	–	–	–	–	–	60000 nM	–	–	–	–
CCc1cc2c(cc1OS(N)(=O)=O)CC[C@@H]1[C@@H]2CC[C@]2(C)/C(=C/CO)CC[C@@H]12	270 nM	580 nM	490 nM	220 nM	470 nM	230 nM	–	420 nM	–	10000 nM	–
CCc1cc2c(cc1OS(N)(=O)=O)CC[C@@H]1[C@@H]2CC[C@]2(C)[C@@H](CC(F)F)CC[C@@H]12	2820 nM	5370 nM	3090 nM	1950 nM	4900 nM	3470 nM	1810 nM	3890 nM	–	–	–
CCOC(=O)C[C@H]1CC[C@H]2[C@@H]3CCc4cc(O)c(CC)cc4[C@H]3CC[C@]12C	–	–	–	–	–	–	–	–	–	26400 nM	–
